The list is not random: actives were taken first. Their share in the collection is about 1.4%.
CTSL1 counter: blocks F. hepatica cathepsin L1 in PFM18AAP counter-screen | 300,000 tested, 0.49% active | recombinant F. hepatica cathepsin L1, Z-Leu-Arg-MCA fluorescence | inhibition, % at 5.96 µM | AID 1906;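 active = inhibition above the mean of all tested compounds plus 3 SD, set per screening campaign, cut at about 17% in these data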;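 note: 0% = plate median of test compound wells and 100% = 1 µM Z-Phe-Ala-diazomethylketone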
UBC9 SUMO inh: inhibitors of human SUMOylation (UBC9); 290,000 tested, 0.36% active; HTRF SUMOylation assay, SAE1/SAE2 + UBC9, in vitro; AID 2006; P63279; inhibition, % at 35 µM; in the data active = inhibition above about 50%, passing the limit was not always enough
Target sequence (P63279 whole entry, looked up): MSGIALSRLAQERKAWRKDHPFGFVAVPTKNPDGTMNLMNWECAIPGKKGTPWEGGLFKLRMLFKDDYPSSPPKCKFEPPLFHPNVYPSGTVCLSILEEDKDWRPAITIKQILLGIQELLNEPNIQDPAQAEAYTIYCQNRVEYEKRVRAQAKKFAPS
Neddylation inh: inhibitors of human cullin neddylation; P61081+Q13564; TR-FRET cullin neddylation, biochemical; inhibition, % at 25 µM; 360,000 tested, 0.58% active; AID 651699; in the data active = inhibition above about 36%
UCH37 inh: human UCH37 deubiquitinating enzyme inhibition; Q9Y5K5; purified proteasome/UCH37, Ub-AMC cleavage fluorescence; inhibition, % (no concentration beside the values); 330,000 tested, 0.33% active; AID 588478;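 active = mean inhibition over replicate wells above about 20%, limit read from the data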;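 note: 0% = compound-free wells with enzyme and 100% = wells lacking proteasome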
Target sequence (Q9Y5K5 whole entry, looked up): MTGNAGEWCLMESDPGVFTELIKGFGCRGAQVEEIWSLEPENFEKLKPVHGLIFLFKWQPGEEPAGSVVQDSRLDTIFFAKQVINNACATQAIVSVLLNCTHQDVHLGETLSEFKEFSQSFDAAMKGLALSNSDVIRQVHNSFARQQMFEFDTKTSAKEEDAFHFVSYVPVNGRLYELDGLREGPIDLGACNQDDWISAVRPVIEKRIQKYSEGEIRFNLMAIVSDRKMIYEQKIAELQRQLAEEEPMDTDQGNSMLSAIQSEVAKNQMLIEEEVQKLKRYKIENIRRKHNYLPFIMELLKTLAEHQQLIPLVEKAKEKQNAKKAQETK
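Test system – human UCH37 enzyme supplied as purified proteasome complex · Incubation – 30 min preincubation with enzyme, 25 min cleavage at room temperature · Detection – AMC fluorescence from Ub-AMC cleavage, excitation 355 nm, emission 460 nm · Benchmarks – no-proteasome wells (full inhibition) and compound-free wells (no inhibition)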
Neddyl inh conf: cullin neddylation inhibition, confirmation; calls only at 25 µM; shares compounds with Neddylation inh; 1,800 tested, 13% active; TR-FRET cullin neddylation biochemical assay; in the data active = inhibition above about 40%;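 note: neddylation substrate is the cullin 1 ring ligase complex with SKP2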
Starred values were filed as active, the others as inactive; i = inactive; . = no result shown; + = active, no number.

SMILES	CTSL1 counter	UBC9 SUMO inh	Neddylation inh	UCH37 inh	Neddyl inh conf
C#CCOCCOCCOCCNc1nc(N2CCN(C(=O)[C@H](CCCCN)n3cc([C@@H](N)CC(C)C)nn3)CC2)nc(N2CCN(C(=O)[C@H](Cc3ccc(O)cc3)n3cc([C@@H](N)CC(C)C)nn3)CC2)n1	8	5	.	1	.
Cc1[nH]c2ccccc2c1C=NNC(=O)CNC(=O)c1ccco1	.	.	.	9	.
CCSc1nnc(-c2ccc(S(=O)(=O)N3CCCC3)cc2)n1C	3	22	46*	2	i
N#Cc1c(F)cccc1N1CCOCC1	-2	8	42*	-11	i
C=CCS/C(N)=N\N=C\c1c(O)ccc2ccccc12	22*	0	18	.	.
CN1CCc2c(sc(NC(=O)c3ccc4ccccc4c3)c2C(N)=O)C1	3	14	32	.	.
CCOc1ccc(NC2=C(OC)C(=O)c3ccccc3C2=O)cc1	-4	57*	-55	7	.
CN(C)S(=O)(=O)c1cccc(NC(=S)Nc2ccc3cn[nH]c3c2)c1	-4	25	5	1	.
O=C(NN=Cc1ccoc1)c1ccccc1	.	.	.	1	.
COc1ccc(Cl)cc1Nc1nc(N)c2ccccc2n1	3	-3	45*	-23	+
COc1ccc(C=NNC(=O)CN2CCN(Cc3ccccc3)CC2)cc1Br	.	.	.	4	.
COCCn1nnnc1C(C(C)C)N(Cc1ccccc1)Cc1cc2cc(OC)ccc2[nH]c1=O (stereo not given)	.	30	.	-6	.
CCOC(CNC(=O)c1cccc([N+](=O)[O-])c1)OCC	38*	11	-22	4	.
CCOC(=O)C1=C(C)NC(C)=C(C(=O)OCC)C1C(=O)OCC(=O)N(C)Cc1ccccc1	.	.	40*	-22	i
COc1cccc(C(=O)NCC(=O)NN=Cc2ccc(OC(=O)c3cccs3)c(OC)c2)c1	.	.	.	2	.
CCOc1ccccc1NC(=S)N1CCN(c2ccccc2F)CC1	.	5	4	.	.
N#Cc1cc2c(=O)n3ccccc3nc2n(CCCn2ccnc2)c1=N	2	13	46*	-140	i
CCCc1c(C(=O)NN=Cc2ccccc2OCc2ccc(F)cc2)nnn1-c1nonc1N	.	.	.	-42	.
COC(=O)N/N=C/c1ccc(OC(=O)/C=C/c2ccco2)cc1	-6	30	52*	.	i
O=C(O)CCc1ccc(-c2cccs2)n1CC1CCCO1 (stereo not given)	1	10	49*	-100	i
O=C(O)/C=C/C(=O)Nc1ccc2nccnc2c1	-15	32	41*	-129	i
CCOC(=O)C1CCN(c2ncnc3c2[nH]c2cccc(OC)c23)CC1	3	37	.	-111	.
Oc1oc(-c2ccccc2)nc1/C=N/c1ccccn1	71*	17	-30	.	.
O=C(NN=Cc1ccc(-c2ccccc2[N+](=O)[O-])o1)[C@H]1C[C@@H]1c1ccccc1	.	.	.	5	.
Oc1ccccc1C=Nn1cnnc1	.	.	.	0	.
SMILES	CTSL1 counter	UBC9 SUMO inh	Neddylation inh	UCH37 inh	Neddyl inh conf
COc1ccccc1C(=O)NCC(=O)NN=Cc1cn[nH]c1-c1ccccc1	.	.	.	7	.
COc1ccc(Cl)cc1NC(=O)c1nnn(CC(=O)Nc2ccc(C)c(C)c2)c1N	-2	43	44*	-7	i
COc1ccccc1/C=C/C=Nn1c(-c2n[nH]c3c2CCC3)n[nH]c1=S	.	.	.	6	.
COc1ccc(N(C)C(=O)Nc2ccc3nsnc3c2)cc1	.	103	-24	0	.
O=C(CCS(=O)(=O)c1cc(Br)cc2c1N(C(=O)C1CC1)CC2)N1CCN(c2ccccn2)CC1	1	-4	5	3	.
CCN(CC)c1ccc(C=NN(c2ccccc2)c2ccccc2)c(O)c1	.	.	.	3	.
COc1cc(C=NNC(=S)NC2CC3CCC2C3)ccc1O (stereo not given)	.	.	.	5	.
COc1ccccc1OCCn1cc(/C=N/NC(N)=S)c2ccccc21	95*	9	-11	.	.
COc1ccc(CC(=O)NCC2(N3CCCCC3)CCCCC2)cc1	29*	1	0	-6	.
Cc1ccc2c(c1)c1c3n2CC(=C2C(=O)OC(C)(C)OC2=O)NC3CCC1 (stereo not given)	3	9	45*	-9	i
CC1CC(=NNC(N)=S)c2cc(Cl)ccc2S1 (stereo not given)	.	.	.	-24	.
Oc1ccccc1C=NNc1nc2ccccc2s1	.	.	39*	4	i
COc1cc(/C=C/C(=O)OCC(=O)N2CCN(S(=O)(=O)c3ccc(C)cc3C)CC2)ccc1O	-4	14	48*	-12	i
Cn1cncc1C#Cc1ccc2cc(C3(O)CCCCC3)oc(=O)c2c1	.	.	-223	3	.
Cc1cc2nc(-c3nnnn3-c3c(C)cccc3C)c(=O)[nH]c2cc1C	.	.	48*	.	i
Cn1c2ccccc2c2c(C(=O)N3CCN(C(=O)c4ccco4)CC3)cn(C3CCCCC3)c(=O)c21	8	21	45*	-61	i
COc1ccccc1Nc1nnc(SCc2nnc(-c3cc(OC)c(OC)c(OC)c3)o2)s1	-5	-3	11	3	.
COCCCNC(=O)c1c(N)n(N=Cc2cccs2)c2nc3ccccc3nc12	.	.	.	-391	.
CCNC(=S)NN=Cc1cc(Br)cc(Br)c1OC	.	.	.	4	.
CC(C)Nc1nc(NC(C)C)nc(Oc2ccc(C=NO)cc2)n1	.	.	.	0	.
CC(=O)c1cn(CC(=O)Nc2ccc(C)c(C)c2)c2ccccc12	-4	11	-151	3	.
CCCc1c(O)c2ccccc2[nH]c1=O	-4	15	38*	0	i
CC(C)Cn1c(N)c(C(=O)COC(=O)[C@H](C)NC(=O)c2ccccc2Cl)c(=O)n(C)c1=O	20*	.	8	6	.
CCc1c(C(=O)N/N=C/c2ccc(OCc3ccc(F)cc3)c(OC)c2)nnn1-c1nonc1N	9	-7	43*	.	i
COc1cc(C=NNC(=O)c2ccccc2)ccc1OS(=O)(=O)c1ccccc1	.	.	.	3	.
SMILES	CTSL1 counter	UBC9 SUMO inh	Neddylation inh	UCH37 inh	Neddyl inh conf
Cc1cc(-c2nn(-c3ccccc3)cc2/C=C2\SC(N)=NC2=O)ccc1OC(C)C	3	-3	48*	-72	i
CCOC(=O)c1sc(N=Cc2c(O)ccc3ccccc23)cc1C	.	.	.	7	.
Cc1ccc(N2CCN(N=CC3=C(N4CCOCC4)/C(=C\c4ccccc4)CC3)CC2)cc1	.	.	.	-3	.
COc1ccc(CCN2C(=O)C3C4CC(C5C(C(=O)NN=Cc6ccc(Cl)cc6)=NOC45)C3C2=O)cc1OC (stereo not given)	.	.	.	8	.
CCN1CCN(C=Nc2nc3c(s2)CCCC3)CC1	.	.	.	5	.
C/C(=N/Nc1nc(C)c(C)s1)c1cccc([N+](=O)[O-])c1	90*	11	-24	.	.
COc1ccc(-c2cc(C(F)(F)F)n3nc(C(=O)N4CCCCC4)cc3n2)cc1OC	8	15	38*	-6	i
CCCc1cc(=O)oc2c(C)c(OCC(=O)N3CCC[C@@H]3C(=O)O)ccc12	-1	2	46*	-52	i
CC(=O)c1ccc(-c2ccc(/C=C(/Sc3n[nH]c(C)n3)C(=O)O)o2)cc1	8	.	-43	21*	.
O=c1c(=Cc2ccc(O)cc2)sc2nc(-c3ccccc3)c(-c3ccccc3)n12	.	.	.	9	.
O=C(O)c1ccc2c(=O)n3c(nc2c1)/C(=C/c1ccc(C(F)(F)F)cc1)CC3	10	22	49*	-64	+
NC(=O)/C(=C/c1ccco1)C(N)=S	3	19	68*	11	i

Screens from PubChem.
